Laboratory results as given in ChEMBL document CHEMBL3044834, “Novel protoporphyrinogen oxidase inhibitors: 3H-pyrazolo[3,4-d][1,2,3]triazin-4-one derivatives” (J Agric Food Chem, 2008).

How the values were obtained:
Format in all cases: functional
Echinochloa crus-galli [1] = test: Herbicidal activity against Echinochloa crus-galli (barnyard grass) assessed as inhibition of fresh weed plant weight at 375 g/ha using pre-emergence treatment protocol
In short: (§1)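 Test compounds made up as emulsions by dissolving in 100 µL N,N-dimethylformamide, then adding a little Tween 20 and water. For post-emergence, weed seedlings at one leaf and one stem were sprayed at the same rates as the pre-emergence test. Fresh weight was recorded 15 days after treatment and expressed as percent inhibition versus controls. All treatments were run in triplicate.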

Digitaria sanguinalis [2] = test: Herbicidal activity against Digitaria sanguinalis (hairy crabgrass) assessed as inhibition of fresh weed plant weight at 375 g/ha using pre-emergence treatment protocol
Amaranthus retroflexus [3] = test: Herbicidal activity against Amaranthus retroflexus assessed as inhibition of fresh weed plant weight at 375 g/ha using post-emergence treatment protocol; in short: as §1
Digitaria sanguinalis [4] = test: Herbicidal activity against Digitaria sanguinalis (hairy crabgrass) assessed as inhibition of fresh weed plant weight at 187.5 g/ha using pre-emergence treatment protocol
Amaranthus retroflexus [5] = test: Herbicidal activity against Amaranthus retroflexus assessed as inhibition of fresh weed plant weight at 187.5 g/ha using pre-emergence treatment protocol
Digitaria sanguinalis [6] = test: Herbicidal activity against Digitaria sanguinalis (hairy crabgrass) assessed as inhibition of fresh weed plant weight at 750 g/ha using pre-emergence treatment protocol
Amaranthus retroflexus [7] = test: Herbicidal activity against Amaranthus retroflexus assessed as inhibition of fresh weed plant weight at 187.5 g/ha using post-emergence treatment protocol; in short: as §1
Echinochloa crus-galli [8] = test: Herbicidal activity against Echinochloa crus-galli (barnyard grass) assessed as inhibition of fresh weed plant weight at 1500 g/ha using post-emergence treatment protocol; in short: as §1
[9] = test system: Brassica rapa subsp. oleifera; test: Herbicidal activity against Brassica rapa subsp. oleifera assessed as inhibition of fresh weed plant weight at 375 g/ha using pre-emergence treatment protocol
Digitaria sanguinalis [10] = test: Herbicidal activity against Digitaria sanguinalis (hairy crabgrass) assessed as inhibition of fresh weed plant weight at 187.5 g/ha using post-emergence treatment protocol; in short: as §1
Digitaria sanguinalis [11] = test: Herbicidal activity against Digitaria sanguinalis (hairy crabgrass) assessed as inhibition of fresh weed plant weight at 750 g/ha using post-emergence treatment protocol; in short: as §1
Digitaria sanguinalis [12] = test: Herbicidal activity against Digitaria sanguinalis (hairy crabgrass) assessed as inhibition of fresh weed plant weight at 1500 g/ha using pre-emergence treatment protocol
[13] = test system: Brassica rapa subsp. oleifera; test: Herbicidal activity against Brassica rapa subsp. oleifera assessed as inhibition of fresh weed plant weight at 750 g/ha using post-emergence treatment protocol; in short: as §1
Amaranthus retroflexus [14] = test: Herbicidal activity against Amaranthus retroflexus assessed as inhibition of fresh weed plant weight at 750 g/ha using post-emergence treatment protocol; in short: as §1
Echinochloa crus-galli [15] = test: Herbicidal activity against Echinochloa crus-galli (barnyard grass) assessed as inhibition of fresh weed plant weight at 187.5 g/ha using post-emergence treatment protocol; in short: as §1
Echinochloa crus-galli [16] = test: Herbicidal activity against Echinochloa crus-galli (barnyard grass) assessed as inhibition of fresh weed plant weight at 187.5 g/ha using pre-emergence treatment protocol; in short: as §1
[17] = test system: Brassica rapa subsp. oleifera; test: Herbicidal activity against Brassica rapa subsp. oleifera assessed as inhibition of fresh weed plant weight at 187.5 g/ha using pre-emergence treatment protocol
[18] = test system: Brassica rapa subsp. oleifera; test: Herbicidal activity against Brassica rapa subsp. oleifera assessed as inhibition of fresh weed plant weight at 375 g/ha using post-emergence treatment protocol; in short: as §1
Amaranthus retroflexus [19] = test: Herbicidal activity against Amaranthus retroflexus assessed as inhibition of fresh weed plant weight at 1500 g/ha using pre-emergence treatment protocol
Echinochloa crus-galli [20] = test: Herbicidal activity against Echinochloa crus-galli (barnyard grass) assessed as inhibition of fresh weed plant weight at 750 g/ha using pre-emergence treatment protocol
[21] = test system: Brassica rapa subsp. oleifera; test: Herbicidal activity against Brassica rapa subsp. oleifera assessed as inhibition of fresh weed plant weight at 1500 g/ha using pre-emergence treatment protocol
[22] = test system: Brassica rapa subsp. oleifera; test: Herbicidal activity against Brassica rapa subsp. oleifera assessed as inhibition of fresh weed plant weight at 1500 g/ha using post-emergence treatment protocol; in short: as §1
Amaranthus retroflexus [23] = test: Herbicidal activity against Amaranthus retroflexus assessed as inhibition of fresh weed plant weight at 1500 g/ha using post-emergence treatment protocol; in short: as §1
[24] = test system: Brassica rapa subsp. oleifera; test: Herbicidal activity against Brassica rapa subsp. oleifera assessed as inhibition of fresh weed plant weight at 187.5 g/ha using post-emergence treatment protocol; in short: as §1
Echinochloa crus-galli [25] = test: Herbicidal activity against Echinochloa crus-galli (barnyard grass) assessed as inhibition of fresh weed plant weight at 750 g/ha using post-emergence treatment protocol; in short: as §1
Amaranthus retroflexus [26] = test: Herbicidal activity against Amaranthus retroflexus assessed as inhibition of fresh weed plant weight at 750 g/ha using pre-emergence treatment protocol; in short: as §1
Echinochloa crus-galli [27] = test: Herbicidal activity against Echinochloa crus-galli (barnyard grass) assessed as inhibition of fresh weed plant weight at 1500 g/ha using pre-emergence treatment protocol
[28] = test system: Brassica rapa subsp. oleifera; test: Herbicidal activity against Brassica rapa subsp. oleifera assessed as inhibition of fresh weed plant weight at 750 g/ha using pre-emergence treatment protocol
Digitaria sanguinalis [29] = test: Herbicidal activity against Digitaria sanguinalis (hairy crabgrass) assessed as inhibition of fresh weed plant weight at 375 g/ha using post-emergence treatment protocol; in short: as §1
Echinochloa crus-galli [30] = test: Herbicidal activity against Echinochloa crus-galli (barnyard grass) assessed as inhibition of fresh weed plant weight at 375 g/ha using post-emergence treatment protocol; in short: as §1
Amaranthus retroflexus [31] = test: Herbicidal activity against Amaranthus retroflexus assessed as inhibition of fresh weed plant weight at 375 g/ha using pre-emergence treatment protocol
Digitaria sanguinalis [32] = test: Herbicidal activity against Digitaria sanguinalis (hairy crabgrass) assessed as inhibition of fresh weed plant weight at 1500 g/ha using post-emergence treatment protocol; in short: as §1

Row | SMILES | inhibition at 375 g/ha (Echinochloa crus-galli [1]) [%] | inhibition at 375 g/ha (Digitaria sanguinalis [2]) [%] | inhibition at 375 g/ha (Amaranthus retroflexus [3]) [%] | inhibition at 187.5 g/ha (Digitaria sanguinalis [4]) [%] | inhibition at 187.5 g/ha (Amaranthus retroflexus [5]) [%] | inhibition at 750 g/ha (Digitaria sanguinalis [6]) [%] | inhibition at 187.5 g/ha (Amaranthus retroflexus [7]) [%] | inhibition at 1500 g/ha (Echinochloa crus-galli [8]) [%] | inhibition at 375 g/ha [9] [%] | inhibition at 187.5 g/ha (Digitaria sanguinalis [10]) [%] | inhibition at 750 g/ha (Digitaria sanguinalis [11]) [%] | inhibition at 1500 g/ha (Digitaria sanguinalis [12]) [%] | inhibition at 750 g/ha [13] [%] | inhibition at 750 g/ha (Amaranthus retroflexus [14]) [%] | inhibition at 187.5 g/ha (Echinochloa crus-galli [15]) [%] | inhibition at 187.5 g/ha (Echinochloa crus-galli [16]) [%] | inhibition at 187.5 g/ha [17] [%] | inhibition at 375 g/ha [18] [%] | inhibition at 1500 g/ha (Amaranthus retroflexus [19]) [%] | inhibition at 750 g/ha (Echinochloa crus-galli [20]) [%] | other results
1 | C=CCOc1cc(-n2nnc3nn(CC=C)cc3c2=O)c(F)cc1Cl | 18.4 | 4.3 | 100 | 0 | 100 | 8.7 | 36.6 | 35.8 | 13.4 | 22.2 | 44.4 | 18 | 32.6 | 100 | 14.1 | 0 | 3 | 8.6 | 100 | 22.1 | inhibition at 1500 g/ha [21]: 50.7%; inhibition at 1500 g/ha [22]: 60.8%; inhibition at 1500 g/ha (Amaranthus retroflexus [23]): 100%; inhibition at 187.5 g/ha [24]: 6.3%; inhibition at 750 g/ha (Echinochloa crus-galli [25]): 18%; inhibition at 750 g/ha (Amaranthus retroflexus [26]): 100%; inhibition at 1500 g/ha (Echinochloa crus-galli [27]): 39.6%; inhibition at 750 g/ha [28]: 23.9%; inhibition at 375 g/ha (Digitaria sanguinalis [29]): 33.3%; inhibition at 375 g/ha (Echinochloa crus-galli [30]): 16.1%; inhibition at 375 g/ha (Amaranthus retroflexus [31]): 100%; inhibition at 1500 g/ha (Digitaria sanguinalis [32]): 60.7%
2 | C#CCN1C(=O)COc2cc(F)c(-n3nnc4nn(CCC)cc4c3=O)cc21 | 5.6 | 26.1 | 100 | 0 | 100 | 32.6 | 56.1 | 40.9 | 45.5 | 13.9 | 22.2 | 51.6 | 19.4 | 100 | 10.2 | 0 | 16.4 | 18.9 | 100 | 16.9 | inhibition at 1500 g/ha [21]: 75.1%; inhibition at 1500 g/ha [22]: 27.9%; inhibition at 1500 g/ha (Amaranthus retroflexus [23]): 100%; inhibition at 187.5 g/ha [24]: 11.4%; inhibition at 750 g/ha (Echinochloa crus-galli [25]): 25.9%; inhibition at 750 g/ha (Amaranthus retroflexus [26]): 100%; inhibition at 1500 g/ha (Echinochloa crus-galli [27]): 37.8%; inhibition at 750 g/ha [28]: 55.2%; inhibition at 375 g/ha (Digitaria sanguinalis [29]): 16.7%; inhibition at 375 g/ha (Echinochloa crus-galli [30]): 11.2%; inhibition at 375 g/ha (Amaranthus retroflexus [31]): 100%; inhibition at 1500 g/ha (Digitaria sanguinalis [32]): 43.8%
